Screening data as filed in PubChem.
Yeast tox = Inhibitors of S. cerevisiae growth, toxicity; S. cerevisiae wild-type growth, A595 turbidity, 16 h; growth inhibition, % at 25 µM (by protocol); 30,000 compounds, 0.3% hits;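 active means mutant and wild-type yeast strains alike exhibit over 30% growth inhibition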
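System – wild-type and eIF2Bepsilon-R284H mutant S. cerevisiae, screened separately · Measured by – absorbance at 595 nm (turbidity) · Timing – 16 h compound exposure during growth at 30 °C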
eIF2B yeast act = eIF2B (yeast) activity modulation; S. cerevisiae eIF2B-epsilon R284H, GCN4-lacZ luminescence; inhibition, % at 25 µM (by protocol); 27,000 compounds, 0.91% hits;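 active means mutant luminescence inhibited past about 50% while wild type luminescence and mutant growth stay under set limits, limit read from the data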
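Assay system: yeast eIF2B-epsilon R284H mutant carrying GCN4–beta-galactosidase fusion / Buffer or medium: YPD / Incubation: 16 h growth with compound at 30 °C, 90 min Beta-Glo step / Detection: Beta-Glo luminescence after Z-buffer lysis, growth by 595 nm absorbance / Read-out: % inhibition of reporter signal and growth versus controls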
Numbers stand for hits. An excerpt weighted towards active compounds, which were near 1% of everything screened.

Screening COc1ccccc1OCc1ccc(C(=O)Nc2ccncc2)o1 returned Yeast tox inactive and eIF2B yeast act inactive.
`CCn1c(Sc2nc(C)nc3scc(-c4cccs4)c23)n[nH]c1=O` gave Yeast tox 46 and eIF2B yeast act inactive.
c1ccc(-c2cc(-c3nn4c(-c5ccco5)nnc4s3)c3ccccc3n2)cc1 was read as Yeast tox inactive and eIF2B yeast act 72.
CCCn1c(SCC(=O)Nc2nc3c(s2)CCCC3)nc2c1c(=O)n(C)c(=O)n2C was read as Yeast tox inactive and eIF2B yeast act 55.
Cc1cc(C(=O)Nc2nnc(C3CCCCC3)s2)no1 was read as Yeast tox inactive and eIF2B yeast act 51.
Screening CCOCCCNC(=O)c1c[nH]c2ccc(C)cc2c1=O returned Yeast tox inactive and eIF2B yeast act 52.
O=C(NC1CCCCC1)Sc1ccc(Cl)cc1 was read as Yeast tox 41 and eIF2B yeast act inactive.
For COc1cc2[nH]c(=O)n(CCCCCC(=O)NCCc3c[nH]c4ccccc34)c(=O)c2cc1OC the results were Yeast tox inactive.
Screening CCOC(=O)c1ccc(Nc2nc(C)cc(=O)[nH]2)cc1 returned Yeast tox inactive and eIF2B yeast act inactive.
For O=C(Nc1ccccc1C(F)(F)F)c1cc(S(=O)(=O)N2CCOCC2)ccc1F the results were Yeast tox inactive and eIF2B yeast act inactive.
For CCOC(=O)c1ccoc1CSCc1ccc(C(=O)OC)o1 the results were Yeast tox inactive and eIF2B yeast act inactive.
Screening Cc1ccc(C(=O)Nc2nnc(C3CCCCC3)s2)o1 returned Yeast tox inactive.
For CN(C)c1cccc(C(=O)OCC(=O)NCC2CCCO2)c1 (centres undefined) the results were Yeast tox inactive and eIF2B yeast act inactive.
`CCCCC(=O)Nc1ccc(C(=O)Nc2nc(CC(=O)OCC)cs2)cc1` gave Yeast tox inactive.
Screening CN1CCN(c2nc(N3CCN(CCO)CC3)nc3ccccc23)CC1 returned Yeast tox inactive and eIF2B yeast act 55.
`COC(=O)c1nn(-c2ccc3c(c2)CCN3C(C)=O)cc1O` gave Yeast tox inactive and eIF2B yeast act 77.
For CCCCN(C(=O)CNC(=O)c1ccco1)C(C(=O)NC1CCCC1)c1ccc(OC)cc1 (centres undefined) the results were Yeast tox inactive and eIF2B yeast act inactive.
For Cc1ccc2[nH]c(=O)c(CN(Cc3cccnc3)C(=O)c3ccncc3)cc2c1 the results were Yeast tox inactive and eIF2B yeast act inactive.
`Cc1cccc(-c2nnc(NC(=O)c3ccc(Cl)cc3)o2)c1` gave Yeast tox 57 and eIF2B yeast act inactive.
For CC(Sc1nc(N(C)C)nc(N2CCOCC2)n1)C(=O)Nc1ccccc1 (centres undefined) the results were Yeast tox inactive and eIF2B yeast act inactive.
`COc1ccc(C2c3c(ncn(CCN4CCOCC4)c3=N)Oc3ccc4ccccc4c32)cc1OC` (centres undefined) gave Yeast tox inactive and eIF2B yeast act inactive.
Screening CCc1c(C)nc2cc(-c3ccc(OC)c(OC)c3)nn2c1N1CCCC1 returned Yeast tox inactive and eIF2B yeast act inactive.
O=C(NCC(c1cccnc1)N1CCN(c2ccccc2)CC1)C1CCCCC1 (centres undefined) was read as Yeast tox inactive and eIF2B yeast act inactive.
Cc1ccc(N2C(=O)C3C4C=CC(C4)C3C2=O)cc1C (centres undefined) was read as Yeast tox inactive and eIF2B yeast act inactive.
Cc1ccccc1OCc1nc2c3cnn(C)c3ncn2n1 was read as Yeast tox inactive and eIF2B yeast act 55.
`CN(C)CCN1C(=O)C(O)=C(C(=O)c2cc3ccccc3o2)C1c1ccccn1` (centres undefined) gave Yeast tox inactive and eIF2B yeast act inactive.
Screening COCC(C)n1c(C)cc(C(=O)COC(=O)c2nc3nc(C)cc(C)n3n2)c1C (centres undefined) returned Yeast tox inactive and eIF2B yeast act inactive.
Cc1[nH][nH]c(=O)c1C(c1ccc(-c2ccc(Cl)c(Cl)c2)o1)c1c(C)[nH][nH]c1=O was read as Yeast tox 46 and eIF2B yeast act inactive.
Screening COc1ccc(N2CCN(CC(O)COc3ccc4c(c3)CCC4)CC2)cc1 (centres undefined) returned Yeast tox inactive and eIF2B yeast act inactive.
For O=C(NC1CCCCC1)c1cccc(COCC(F)(F)F)c1 the results were Yeast tox inactive.
`COc1ccc(NC(=O)c2cccc(NC(=O)C3C4CC5OC(=O)C3C5C4)c2)c(OC)c1` (centres undefined) gave Yeast tox inactive and eIF2B yeast act inactive.
`Cc1ccc2nsnc2c1S(=O)(=O)NCCc1c(C)[nH]c2ccc(F)cc12` gave Yeast tox inactive and eIF2B yeast act inactive.
`O=C(OCCCN=C1NS(=O)(=O)c2ccccc21)c1ccccc1F` gave Yeast tox inactive and eIF2B yeast act inactive.
For CCCOC(=O)/C(=C\c1ccc([N+](=O)[O-])o1)NC(=O)c1ccccc1 the results were Yeast tox inactive and eIF2B yeast act inactive.
For CC1=CCC(C(=O)O)(C(=O)N/N=C/c2cccs2)C(c2ccc([N+](=O)[O-])cc2)C1 (centres undefined) the results were Yeast tox inactive and eIF2B yeast act inactive.
O=C(Nc1ccc2c(c1)OCO2)c1noc2c1CCCCC2 was read as Yeast tox inactive and eIF2B yeast act inactive.
For COc1ccc2c(c1)CCc1c(C(=O)NCc3cccnc3)noc1-2 the results were Yeast tox inactive and eIF2B yeast act 60.
COc1ccc(OC)c(N(CC(=O)Nc2cccnc2)S(=O)(=O)c2ccccc2)c1 was read as Yeast tox inactive and eIF2B yeast act inactive.
For CCOc1ccc(N(Cc2cc3cc(OC)ccc3[nH]c2=O)C(=O)C2CCCO2)cc1 (centres undefined) the results were Yeast tox inactive and eIF2B yeast act inactive.
`Cc1cccc(C)c1OCc1nnc2c3cnn(C)c3ncn12` gave Yeast tox inactive and eIF2B yeast act inactive.
For COc1cccc(Oc2cn[nH]c2-c2ccc(OC)cc2O)c1 the results were Yeast tox inactive and eIF2B yeast act 66.
Screening CCCc1cc(=O)[nH]c(SCC(=O)c2cc(C)n(C(C)COC)c2C)n1 (centres undefined) returned Yeast tox inactive and eIF2B yeast act 57.
For CCOC(=O)C1=C(c2ccccc2)N(C)C(=O)NC1c1ccc(O)c(OC)c1 (centres undefined) the results were Yeast tox inactive and eIF2B yeast act 50.
`Cc1cc(N2CCN(C(=O)c3ccco3)CC2)n2ncc(-c3ccccc3)c2n1` gave Yeast tox 94 and eIF2B yeast act inactive.
Screening CCc1ccc(C(=O)/C=C/c2ccc([N+](=O)[O-])o2)cc1 returned Yeast tox 66.
O=C1COc2ccc(C(=O)CSc3nnc(Cc4cccs4)n3-c3ccc(Cl)cc3)cc2N1 was read as Yeast tox inactive and eIF2B yeast act inactive.
`COc1ccc(-n2nc(C(=O)Nc3ccc4c(c3)OCO4)c3ccccc3c2=O)c(OC)c1` gave Yeast tox inactive and eIF2B yeast act inactive.
`COc1ccc(CCNC(=O)c2c[nH]c3ccccc3c2=O)cc1OC` gave Yeast tox inactive and eIF2B yeast act inactive.
CCOC(=O)c1ccc(N2C(=O)C=CC2=O)cc1 was read as Yeast tox 90 and eIF2B yeast act inactive.
For COc1ccc(S(=O)(=O)N(CCCN2CCCC2=O)Cc2cc3c(C)cc(C)cc3[nH]c2=O)cc1 the results were Yeast tox inactive and eIF2B yeast act inactive.
Screening O=C(NCC(=O)N(Cc1ccco1)C(C(=O)NC1CCCC1)c1ccncc1)c1cccs1 (centres undefined) returned eIF2B yeast act inactive.
